By inhibition is commonly meant how much of the control response was suppressed.

Eleven compounds from ChEMBL document CHEMBL5104098, “Exploring the structure-activity relationship of benzylidene-2,3-dihydro-1H-inden-1-one compared to benzofuran-3(2H)-one derivatives as inhibitors of tau amyloid fibers” (Eur J Med Chem, 2022) can be followed below.

SMILES strings stand for the structures. Calls of active or inactive are those of the source. No cut-off for these calls is given here.

A short description of assay [1]: Inhibition of synthetic AcPHF6 peptide aggregation in pH 7.4 phosphate buffer assessed as reduction in fluorescence intensity at 10 uM and measured every minute over 2 hrs by ThT fluorescence assay relative to control. In outline:
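Fluorescence read every minute for 2 h, ex 440/em 480 nm. Intrinsic compound fluorescence corrected with peptide-free blank wells. Hexaplicate; % inhibition versus peptide-only control.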

Assay [2] in a line: Displacement of ThT from AcPHF6 in pH 7.4 phosphate buffer assessed as reduction in fluorescence intensity relative to control. The conditions noted are these: dose 10.0 µM. In outline:
(§1)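 Preformed AcPHF6 fibers (1 mM peptide left 24 h in deionised water) added to give 100 μM fibers with 10 μM ThT in 50 mM phosphate buffer pH 7.4, ≤0.5% DMSO; compound 10 μM (1:1 with ThT). Emission spectra recorded shortly after fiber addition, excitation 440 nm; % decrease calculated from emission intensity at 480 nm.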

Assay [3] in a line: Displacement of ThT from AcPHF6 in pH 7.4 phosphate buffer at 1:1 compound:ThT ratio. The gist of the method:
as §1

The nature of assay [4]: Inhibition of synthetic AcPHF6 peptide aggregation in pH 7.4 phosphate buffer assessed as reduction in beta sheet formation at 100 uM incubated for 2 hrs by circular dichroism spectroscopy. In outline:
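CD samples: 100 μM AcPHF6 in 50 mM phosphate buffer, compound with <0.2% DMSO, 1 mm quartz cell. Spectra taken after 2 h at room temperature, 260–190 nm, 1 nm resolution, 1 s per point, 10 nm bandwidth. Compound level is printed as 10 μM in methods and 100 μM in legend.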
A general note: CD spectra are sensitive to the conformation of chiral molecules.

Assay [5] is described as follows: Inhibition of synthetic AcPHF6 peptide aggregation in pH 7.4 phosphate buffer assessed as reduction in beta sheet fibrillation at 100 uM incubated for 24 hrs by atomic force microscopy analysis. In outline: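 AFM imaging of samples taken from the CD preparations after 24 h fibrillation at room temperature; 100 μM AcPHF6 alone or with compound at 100 μM.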

Regarding `O=C1/C(=C/c2cc(O)c(O)c(O)c2)Oc2cc(O)cc(O)c21`, the inhibition in assay [1] was determined as 99%; in assay [2], 94%. The inhibition entry in assay [3] is “Active”.

For `O=C1/C(=C/c2cc(O)c(O)c(O)c2)Oc2ccccc21`, the inhibition in assay [1] came out at 68%; in assay [2] it was 70%. Besides, the inhibition entry in assay [3] was “Active”.

Turning to `O=C1/C(=C/c2ccc(O)cc2O)Oc2cc(O)cc(O)c21`, the inhibition in assay [1] was found to be 94%; in assay [2], 89%. For the same compound, the inhibition result in assay [3] is “Active”.

On to `O=C1/C(=C/c2cc(O)c(O)c(O)c2)Cc2cc(O)cc(O)c21`, for which the inhibition was 87% in assay [1] and 90% in assay [2]. Besides, the inhibition result in assay [3] and in assay [4] was “Active” throughout.

On to `O=C1/C(=C/c2ccc(O)c(O)c2)Oc2cc(O)cc(O)c21`, for which the inhibition stood at 93% in assay [1] and 85% in assay [2]. The inhibition entry in assay [3] is “Active”.

Turning to `O=C1/C(=C/c2ccc(O)cc2O)Cc2cc(O)cc(O)c21`, the inhibition in assay [1] was found to be 72%; in assay [2] it was 76%. Also, in assay [3], the inhibition result was “Active”.

As for `O=C1/C(=C/c2cc(O)c(O)c(O)c2)Cc2ccccc21`, the inhibition in assay [1] came out at 71%; in assay [2] it was 42%. Further, the inhibition result in assay [3], in assay [4] and in assay [5] was “Active” each time.

On to `O=C1/C(=C/c2cc(O)c(O)c(O)c2)Oc2c(O)cccc21`, for which the inhibition in assay [1] was 91%; in assay [2], 88%. Further, the inhibition result in assay [3] is “Active”.

As for `COc1cccc(/C=C2\Oc3c(OC)cccc3C2=O)c1`, the figures for the inhibition in assay [1] and in assay [2] were 69% and 45%, respectively. Besides, the inhibition result in assay [3] was “Active”.

As to `O=C1/C(=C/c2ccc(O)c(O)c2)Cc2cc(O)cc(O)c21`, the figures for the inhibition in assay [1] and in assay [2] were 78% and 65%, respectively. For the same compound, in assay [3], the inhibition result was “Active”.

Regarding `O=C1/C(=C/c2cc(O)c(O)c(O)c2)Cc2c(O)cccc21`, the inhibition in assay [1] worked out at 83%; in assay [2], 78%. Also, the inhibition result in assay [3] and in assay [4] was “Active” throughout.
